Experimental data published in ChEMBL document CHEMBL4257537, “Design, synthesis, and biological evaluation of m-amidophenol derivatives as a new class of antitubercular agents” (Medchemcomm, 2018).
In brackets after ≈: the same amount, converted by molar mass.

Experiments:
Assay type in all cases: functional
[1] = tested on: Mycobacterium tuberculosis; assay: Antimycobacterial activity against rifampicin-resistant Mycobacterium tuberculosis isolate P91 after 7 days by microplate alamar blue assay; conditions: isolate P91, 168 h
Method in brief: (§1)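 Each well held a 1/100 culture dilution plus 10-point two-fold DMSO dilutions (top 100 µg/mL, final DMSO 2%). INH and RIF were the positive controls. After 7 days at 37 °C, Tween 80 and alamarBlue were added for 16–24 h. MIC was the lowest concentration preventing the blue-to-pink change.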

[2] = tested on: Mycobacterium tuberculosis; assay: Antimycobacterial activity against rifampicin-resistant Mycobacterium tuberculosis isolate P103 after 7 days by microplate alamar blue assay; conditions: isolate P103, 168 h; method in brief: as §1
[3] = tested on: Mycobacterium tuberculosis; assay: Antimycobacterial activity against rifampicin-resistant Mycobacterium tuberculosis isolate P98 after 7 days by microplate alamar blue assay; conditions: isolate P98, 168 h; method in brief: as §1
[4] = tested on: Mycobacterium tuberculosis; assay: Antimycobacterial activity against rifampicin-resistant Mycobacterium tuberculosis isolate P90 after 7 days by microplate alamar blue assay; conditions: isolate P90, 168 h; method in brief: as §1
[5] = tested on: Mycobacterium tuberculosis; assay: Antimycobacterial activity against rifampicin-resistant Mycobacterium tuberculosis isolate R7 after 7 days by microplate alamar blue assay; conditions: isolate R7, 168 h; method in brief: as §1
[6] = tested on: Mycobacterium tuberculosis; assay: Antimycobacterial activity against rifampicin/isoniazid/pyrazinamide-resistant Mycobacterium tuberculosis isolate P71 after 7 days by microplate alamar blue assay; conditions: isolate P71, 168 h; method in brief: as §1

SMILES | MIC [1] | MIC [2] | MIC [3] | MIC [4] | MIC [5] | MIC [6]
O=C(Nc1cc(O)cc(Cc2ccccc2)c1)C1CCCCC1 | 0.39 µg/mL (≈ 1.26 µM) | 0.39 µg/mL (≈ 1.26 µM) | > 100 µg/mL | > 100 µg/mL | 3.12 µg/mL (≈ 10.1 µM) | > 100 µg/mL
O=C(Nc1cc(O)cc(Cc2ccccc2)c1)c1ccccc1 | 0.39 µg/mL (≈ 1.29 µM) | 0.39 µg/mL (≈ 1.29 µM) | > 100 µg/mL | > 100 µg/mL | 0.78 µg/mL (≈ 2.57 µM) | > 100 µg/mL
